# Measurements taken from ChEMBL document CHEMBL5724801, “EUbOPEN Chemogenomics Library - Multiplex” (2024).
# Values joined by “and” are separate entries in the source; they are usually repeats but may differ in a detail not shown here. Equal entries are not always repeated.
# Test system: HEK-293T
# Assay: Multiplex assay against HEK293T
# Assay type: toxicity, cell-based
# Details: human
# Outline: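 Phenotypes for tubulin, mitochondrial mass and membrane permeability are expressed as per cents of healthy-nucleus cells. Cells were stained live at seeding with Hoechst33342, BioTracker Green Microtubule Cytoskeleton Dye, MitoTracker Red and Annexin V Alexa Fluor 680, then imaged after compound addition on a CQ1 microscope at 37°C and 5% CO2. Machine-learning gating in CellPathfinder separated Hoechst high-intensity objects from normal cells, divided normal cells by nuclear state (healthy, pyknosed, fragmented) and divided pyknosed cells into mitotic or apoptotic.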
# [1] = 12 h, 1 µM, compound concentration 1 uM
# [2] = 12 h, 10 µM, compound concentration 10 uM
# [3] = 24 h, 1 µM, compound concentration 1 uM
# [4] = 24 h, 10 µM, compound concentration 10 uM
# [5] = 48 h, 1 µM, compound concentration 1 uM
# [6] = 48 h, 10 µM, compound concentration 10 uM
compound,measurement,setting,value
CC(C)c1ccc(/C=N/NC(=O)c2ccc(O)cc2)cc1,Population Apoptotic (%),[1],6.34% and 9.68%
same,Population Fragmented Nuclei (%),[1],1.61% and 0.64%
same,Population Healthy Nuclei (%),[1],60.22% and 20.38%
same,Population Hoechst High Intensity Objects (%),[1],0.53% and 0%
same,Population Membrane Permeable-Phenotype (%),[1],0.45% and 0%
same,Population Mitochondria Different-Phenotype (%),[1],40.62% and 43.75%
same,Population Mitotic Cells (%),[1],93.66% and 90.32%
same,Population Normal (%),[1],99.47% and 100%
same,Population Pyknosed Nuclei (%),[1],38.17% and 78.98%
same,Total Cell Count,[1],374 and 157
same,Population Apoptotic (%),[2],12.69% and 7.75%
same,Population Fragmented Nuclei (%),[2],8.73% and 1.3%
same,Population Hoechst High Intensity Objects (%),[2],0.28% and 0%
same,Population Membrane Permeable-Phenotype (%),[2],0%
same,Population Mitochondria Different-Phenotype (%),[2],41.58% and 26.09%
same,Population Mitotic Cells (%),[2],87.31% and 92.25%
same,Population Normal (%),[2],99.72% and 100%
same,Population Pyknosed Nuclei (%),[2],37.75% and 83.77%
same,Total Cell Count,[2],356 and 154
same,Population Apoptotic (%),[3],16.67% and 14.29%
same,Population Fragmented Nuclei (%),[3],1.59% and 2.38%
same,Population Healthy Nuclei (%),[3],75.09% and 35.12%
same,Population Hoechst High Intensity Objects (%),[3],0%
same,Population Membrane Permeable-Phenotype (%),[3],0.71% and 3.39%
same,Population Mitochondria Different-Phenotype (%),[3],15.53% and 13.56%
same,Population Mitotic Cells (%),[3],83.33% and 85.71%
same,Population Normal (%),[3],100%
same,Population Pyknosed Nuclei (%),[3],23.32% and 62.5%
same,Population Tubulin-Different-Phenotype (%),[3],14.59% and 5.08%
same,Population Apoptotic (%),[4],14.4% and 12.98%
same,Population Fragmented Nuclei (%),[4],6.23% and 2.06%
same,Population Healthy Nuclei (%),[4],70.88% and 30.41%
same,Population Hoechst High Intensity Objects (%),[4],0%
same,Population Membrane Permeable-Phenotype (%),[4],0.78% and 0%
same,Population Mitochondria Different-Phenotype (%),[4],15.5% and 15.25%
same,Population Mitotic Cells (%),[4],85.6% and 87.02%
same,Population Normal (%),[4],100%
same,Population Pyknosed Nuclei (%),[4],22.89% and 67.53%
same,Population Tubulin-Different-Phenotype (%),[4],5.43% and 1.69%
same,Total Cell Count,[4],546 and 194
same,Population Apoptotic (%),[5],8.44% and 19.78%
same,Population Fragmented Nuclei (%),[5],2.76% and 1.47%
same,Population Healthy Nuclei (%),[5],85.78% and 53.92%
same,Population Hoechst High Intensity Objects (%),[5],0.15% and 0%
same,Population Membrane Permeable-Phenotype (%),[5],4.34% and 1.82%
same,Population Mitochondria Different-Phenotype (%),[5],13.72% and 24.55%
same,Population Mitotic Cells (%),[5],91.56% and 80.22%
same,Population Normal (%),[5],99.85% and 100%
same,Population Apoptotic (%),[6],10.39% and 16.36%
same,Population Fragmented Nuclei (%),[6],4.43% and 3.38%
same,Population Healthy Nuclei (%),[6],84.38% and 70.05%
same,Population Hoechst High Intensity Objects (%),[6],0.22% and 0%
same,Population Membrane Permeable-Phenotype (%),[6],1.81% and 0.69%
same,Population Mitochondria Different-Phenotype (%),[6],7.58% and 15.17%
same,Population Mitotic Cells (%),[6],89.61% and 83.64%
same,Population Normal (%),[6],99.78% and 100%
same,Population Pyknosed Nuclei (%),[6],11.19% and 26.57%
same,Population Tubulin-Different-Phenotype (%),[6],1.03% and 9.66%
S=c1[nH]nc(-c2cccs2)n1-c1ccccc1,Population Apoptotic (%),[1],14.62% and 11.2%
same,Population Fragmented Nuclei (%),[1],2.05% and 4.52%
same,Population Hoechst High Intensity Objects (%),[1],1.01% and 0%
same,Population Membrane Permeable-Phenotype (%),[1],0% and 4.35%
same,Population Mitochondria Different-Phenotype (%),[1],35.03% and 21.74%
same,Population Mitotic Cells (%),[1],85.38% and 88.8%
same,Population Normal (%),[1],98.99% and 100%
same,Population Pyknosed Nuclei (%),[1],44.37% and 80.65%
same,Total Cell Count,[1],296 and 155
same,Population Apoptotic (%),[2],8.82% and 18.42%
same,Population Fragmented Nuclei (%),[2],0.89% and 2.82%
same,Population Hoechst High Intensity Objects (%),[2],0%
same,Population Membrane Permeable-Phenotype (%),[2],0%
same,Population Mitotic Cells (%),[2],91.18% and 81.58%
same,Population Normal (%),[2],100%
same,Population Pyknosed Nuclei (%),[2],40.24% and 80.28%
same,Population Tubulin-Different-Phenotype (%),[2],9.05% and 25%
same,Total Cell Count,[2],338 and 142
same,Population Apoptotic (%),[3],11.36% and 17.16%
same,Population Fragmented Nuclei (%),[3],1.73% and 2.2%
same,Population Hoechst High Intensity Objects (%),[3],0.76% and 0%
same,Population Membrane Permeable-Phenotype (%),[3],0.26% and 2.27%
same,Population Mitochondria Different-Phenotype (%),[3],13.46% and 15.91%
same,Population Mitotic Cells (%),[3],88.64% and 82.84%
same,Population Normal (%),[3],99.24% and 100%
same,Population Pyknosed Nuclei (%),[3],25.38% and 73.63%
same,Population Tubulin-Different-Phenotype (%),[3],8.97% and 6.82%
same,Total Cell Count,[3],524 and 182
same,Population Apoptotic (%),[4],17.95% and 22%
same,Population Fragmented Nuclei (%),[4],1.78% and 2.9%
same,Population Hoechst High Intensity Objects (%),[4],0%
same,Population Membrane Permeable-Phenotype (%),[4],0.53% and 0%
same,Population Mitochondria Different-Phenotype (%),[4],11.35% and 2.94%
same,Population Mitotic Cells (%),[4],82.05% and 78%
same,Population Normal (%),[4],100%
same,Population Tubulin-Different-Phenotype (%),[4],9.76% and 8.82%
same,Population Fragmented Nuclei (%),[5],2.52% and 0.96%
same,Population Healthy Nuclei (%),[5],87.46% and 66.83%
same,Population Hoechst High Intensity Objects (%),[5],0.07% and 0%
same,Population Membrane Permeable-Phenotype (%),[5],4.24% and 5.04%
same,Population Mitochondria Different-Phenotype (%),[5],13.4% and 16.55%
same,Population Mitotic Cells (%),[5],94.07% and 77.61%
same,Population Normal (%),[5],99.93% and 100%
same,Population Apoptotic (%),[6],10.32% and 16.67%
same,Population Fragmented Nuclei (%),[6],2.79% and 3.68%
same,Population Healthy Nuclei (%),[6],86.89% and 63.19%
same,Population Hoechst High Intensity Objects (%),[6],0%
same,Population Membrane Permeable-Phenotype (%),[6],5.38% and 1.94%
same,Population Mitochondria Different-Phenotype (%),[6],11.04% and 20.39%
same,Population Mitotic Cells (%),[6],89.68% and 83.33%
same,Population Normal (%),[6],100%
CSCC[C@H](NC=O)C(=O)N[C@@H](CC(C)C)C(=O)N[C@@H](Cc1ccccc1)C(=O)O,Population Apoptotic (%),[1],28%
same,Population Mitochondria Different-Phenotype (%),[1],47% and 57%
same,Population Mitotic Cells (%),[1],71%
same,Population Tubulin-Different-Phenotype (%),[1],23% and 16%
same,Total Cell Count,[1],466 and 437
same,Population Apoptotic (%),[2],54%
same,Population Mitochondria Different-Phenotype (%),[2],52% and 64%
same,Population Mitotic Cells (%),[2],45%
same,Population Tubulin-Different-Phenotype (%),[2],37% and 31%
same,Total Cell Count,[2],366 and 375
same,Population Apoptotic (%),[3],21%
same,Population Mitochondria Different-Phenotype (%),[3],21% and 37%
same,Population Mitotic Cells (%),[3],78%
same,Population Tubulin-Different-Phenotype (%),[3],14% and 12%
same,Total Cell Count,[3],679 and 550
same,Population Apoptotic (%),[4],25% and 36%
same,Population Mitochondria Different-Phenotype (%),[4],38% and 53%
same,Population Mitotic Cells (%),[4],75% and 64%
same,Population Tubulin-Different-Phenotype (%),[4],25% and 22%
same,Total Cell Count,[4],479 and 490
same,Population Apoptotic (%),[5],29% and 20%
same,Population Mitochondria Different-Phenotype (%),[5],12% and 17%
same,Population Mitotic Cells (%),[5],79%
same,Population Tubulin-Different-Phenotype (%),[5],12%
same,Total Cell Count,[5],1154 and 838
same,Population Apoptotic (%),[6],28% and 36%
same,Population Mitochondria Different-Phenotype (%),[6],24% and 28%
same,Population Mitotic Cells (%),[6],71% and 63%
same,Population Tubulin-Different-Phenotype (%),[6],12% and 14%
same,Total Cell Count,[6],704 and 674
Cl.Cl.N#Cc1ccc(O[C@@H]2c3ccccc3C[C@H]2N2CCC[C@@H](N)C2)c(Cl)c1,Population Apoptotic (%),[1],8.75% and 10.31%
same,Population Fragmented Nuclei (%),[1],2.35% and 6.14%
same,Population Hoechst High Intensity Objects (%),[1],0%
same,Population Membrane Permeable-Phenotype (%),[1],1.16% and 0%
same,Population Mitochondria Different-Phenotype (%),[1],36.63% and 30%
same,Population Mitotic Cells (%),[1],91.25% and 89.69%
same,Population Normal (%),[1],100%
same,Population Pyknosed Nuclei (%),[1],47.06% and 85.09%
same,Population Tubulin-Different-Phenotype (%),[1],26.16% and 50%
same,Total Cell Count,[1],340 and 114
same,Population Apoptotic (%),[2],22.15% and 32.8%
same,Population Fragmented Nuclei (%),[2],4.33% and 4.76%
same,Population Healthy Nuclei (%),[2],27.27% and 10.2%
same,Population Hoechst High Intensity Objects (%),[2],0.86% and 0%
same,Population Membrane Permeable-Phenotype (%),[2],0% and 13.33%
same,Population Mitochondria Different-Phenotype (%),[2],28.57% and 33.33%
same,Population Mitotic Cells (%),[2],77.85% and 67.2%
same,Population Normal (%),[2],99.14% and 100%
same,Population Pyknosed Nuclei (%),[2],68.4% and 85.03%
same,Population Tubulin-Different-Phenotype (%),[2],71.43% and 93.33%
same,Total Cell Count,[2],233 and 147
same,Population Apoptotic (%),[3],26.62% and 47.67%
same,Population Fragmented Nuclei (%),[3],1.19% and 8.11%
same,Population Hoechst High Intensity Objects (%),[3],0.2% and 0%
same,Population Membrane Permeable-Phenotype (%),[3],2.03% and 0%
same,Population Mitochondria Different-Phenotype (%),[3],30.14% and 50%
same,Population Mitotic Cells (%),[3],73.38% and 52.33%
same,Population Normal (%),[3],99.8% and 100%
same,Population Pyknosed Nuclei (%),[3],30.5% and 77.48%
same,Population Tubulin-Different-Phenotype (%),[3],42.9% and 56.25%
same,Population Apoptotic (%),[4],63.58% and 76.03%
same,Population Fragmented Nuclei (%),[4],3.91% and 5.04%
same,Population Hoechst High Intensity Objects (%),[4],1.16% and 0%
same,Population Membrane Permeable-Phenotype (%),[4],1.05% and 9.09%
same,Population Mitochondria Different-Phenotype (%),[4],72.63% and 63.64%
same,Population Mitotic Cells (%),[4],36.42% and 23.97%
same,Population Normal (%),[4],98.84% and 100%
same,Population Pyknosed Nuclei (%),[4],58.98% and 87.05%
same,Population Tubulin-Different-Phenotype (%),[4],93.68% and 90.91%
same,Total Cell Count,[4],259 and 139
same,Population Fragmented Nuclei (%),[5],2.55% and 7.63%
same,Population Healthy Nuclei (%),[5],83.85% and 39.83%
same,Population Hoechst High Intensity Objects (%),[5],0.11% and 0%
same,Population Membrane Permeable-Phenotype (%),[5],7.35% and 0%
same,Population Mitochondria Different-Phenotype (%),[5],44.61% and 70.21%
same,Population Mitotic Cells (%),[5],90.62% and 66.13%
same,Population Normal (%),[5],99.89% and 100%
same,Population Apoptotic (%),[6],63.04% and 79.59%
same,Population Fragmented Nuclei (%),[6],2.57% and 5.97%
same,Population Healthy Nuclei (%),[6],58% and 20.9%
same,Population Hoechst High Intensity Objects (%),[6],1.69% and 0.74%
same,Population Membrane Permeable-Phenotype (%),[6],1.48% and 7.14%
same,Population Mitochondria Different-Phenotype (%),[6],95.07% and 92.86%
same,Population Mitotic Cells (%),[6],36.96% and 20.41%
same,Population Normal (%),[6],98.31% and 99.26%
same,Population Pyknosed Nuclei (%),[6],39.43% and 73.13%
same,Population Tubulin-Different-Phenotype (%),[6],30.05% and 89.29%
same,Total Cell Count,[6],356 and 135
